Five compounds from ChEMBL document CHEMBL1128413, “The serotonin 5-HT4 receptor. 1. Design of a new class of agonists and receptor map of the agonist recognition site” (J Med Chem, 1995) can be followed below.

Assay [1] has as its target 5-hydroxytryptamine receptor 4 (Cavia porcellus) (UniProt O70528). In words: 5-hydroxytryptamine 4 receptor agonist activity in the guinea pig ileum assay. The format is functional, tissue-based. The gist of the method: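 Guinea pig ileum longitudinal muscle strips in tyrode solution with 0.1 μM methysergide. Twitch contractions (2–3 s) evoked by field stimulation with square-wave pulses (0.1 Hz, 2 ms) via platinum electrodes. Once a stable submaximal response is reached, noncumulative concentration–response curves are built for enhancement of twitch. Readouts are pD2 and efficacy relative to 5-HT.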

Assay [2] has the same target. In words: Compound was evaluated for the relative potency with respect to serotonin against 5-hydroxytryptamine 4 receptor. The format is functional.
Assay [3] addresses D(2) dopamine receptor (Bos taurus) (UniProt P20288). The assay is described as follows: Binding affinity was evaluated by Dopamine receptor D2 binding in the calf striatum by displacing spiperone. The format is tissue-based. In a few lines:
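Radioligand displacement with [3H]spiperone on calf striatum membranes; Ki reported.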

In assay [4] the target is Serotonin 3 (5-HT3) receptor (Homo sapiens) (UniProt P46098+A5X5Y0+O95264+Q70Z44+Q8WXA8). In words: 5-hydroxytryptamine 3 receptor agonism in the guinea pig ileum by functional 5-HT3 receptor assay. The format is tissue-based. The settings on record: Cavia porcellus, target entry is the homologue from another species. In a few lines: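 Guinea pig ileum in tyrode solution containing 0.1 μM methysergide. 5-HT3 receptor-mediated contractions recorded isotonically; concentration–response curves built noncumulatively.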

The target of assay [5] is T1, Alpha-1A adrenergic receptor (Bos taurus) (UniProt P18130).
T1 sequence (whole entry): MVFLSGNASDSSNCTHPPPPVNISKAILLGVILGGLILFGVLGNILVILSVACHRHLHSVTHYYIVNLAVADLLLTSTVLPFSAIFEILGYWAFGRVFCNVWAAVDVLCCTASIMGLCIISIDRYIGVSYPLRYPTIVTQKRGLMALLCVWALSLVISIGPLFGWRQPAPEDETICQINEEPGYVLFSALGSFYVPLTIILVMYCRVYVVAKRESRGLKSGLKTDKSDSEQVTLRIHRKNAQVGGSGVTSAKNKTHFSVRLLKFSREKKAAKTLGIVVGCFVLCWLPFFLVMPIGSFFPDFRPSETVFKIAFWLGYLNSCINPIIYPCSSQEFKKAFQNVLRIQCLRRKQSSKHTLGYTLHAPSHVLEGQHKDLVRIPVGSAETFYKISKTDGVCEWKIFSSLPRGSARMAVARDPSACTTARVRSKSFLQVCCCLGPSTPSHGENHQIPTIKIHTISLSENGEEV
In words: Binding affinity was evaluated by Alpha-1 adrenergic receptor in calf cortex by displacing prazosin. In a few lines: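 Radioligand displacement with [3H]prazosin on calf cortex membranes; Ki reported.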

In assay [6] the test system is 5-HT1A receptor (Sus scrofa). In words: Binding affinity was evaluated by 5-hydroxytryptamine 1A receptor […] in the pig cortex by displacing 8-OH-DPAT.
Assay [7] deals with 5-hydroxytryptamine receptor 2A (Rattus norvegicus) (UniProt P14842). In words: Binding affinity was evaluated by 5-hydroxytryptamine 2A receptor […] in the rat cortex by displacing ketanserin. The gist of the method:
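Radioligand displacement with [3H]ketanserin on rat cortex membranes; Ki reported.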

Assay [8] has as its target D(1A) dopamine receptor (Bos taurus) (UniProt Q95136). In words: Binding affinity was evaluated by dopamine receptor D1 […] in the calf striatum by displacing SCH 23390. The format is tissue-based. The gist of the method:
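Radioligand displacement with [3H]SCH 23390 on calf striatum membranes; Ki reported.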

The target in the next assay is D(2) dopamine receptor (Bos taurus, UniProt P20288). The assay is described as follows: Compound was evaluated for the binding affinity at Dopamine receptor D2. In a few lines:
(§1)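 Radioligand binding to native tissue membranes. Each receptor used its own tissue and [³H]radioligand: 5-HT2A in rat cortex with [³H]ketanserin, 5-HT3 in mouse N1E-115 cells with [³H]tropisetron, α1 in calf cortex with [³H]prazosin, and D2 in calf striatum with [³H]spiperone. Affinity is reported as Ki.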

The target of assay [9] is T2, Serotonin 3 receptor (5HT3) (Mus musculus) (UniProt Q9JHJ5+P23979).
Assay [10] has as its target T3, Serotonin 3 receptor (5HT3) (Mus musculus, UniProt Q9JHJ5+P23979).
T3 sequence (Q9JHJ5 whole entry): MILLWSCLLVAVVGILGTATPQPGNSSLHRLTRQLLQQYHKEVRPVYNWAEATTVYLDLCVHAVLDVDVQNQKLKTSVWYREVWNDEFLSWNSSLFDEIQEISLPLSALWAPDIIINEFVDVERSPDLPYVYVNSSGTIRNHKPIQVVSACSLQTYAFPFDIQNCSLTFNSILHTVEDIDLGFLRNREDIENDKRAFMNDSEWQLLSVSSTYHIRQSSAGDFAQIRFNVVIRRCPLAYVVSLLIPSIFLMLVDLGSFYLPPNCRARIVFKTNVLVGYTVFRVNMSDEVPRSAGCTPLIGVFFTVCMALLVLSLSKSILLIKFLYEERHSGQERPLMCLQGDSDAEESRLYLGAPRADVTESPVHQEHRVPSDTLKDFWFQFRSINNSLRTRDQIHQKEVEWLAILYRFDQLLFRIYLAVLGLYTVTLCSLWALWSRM
T3 sequence (P23979 whole entry): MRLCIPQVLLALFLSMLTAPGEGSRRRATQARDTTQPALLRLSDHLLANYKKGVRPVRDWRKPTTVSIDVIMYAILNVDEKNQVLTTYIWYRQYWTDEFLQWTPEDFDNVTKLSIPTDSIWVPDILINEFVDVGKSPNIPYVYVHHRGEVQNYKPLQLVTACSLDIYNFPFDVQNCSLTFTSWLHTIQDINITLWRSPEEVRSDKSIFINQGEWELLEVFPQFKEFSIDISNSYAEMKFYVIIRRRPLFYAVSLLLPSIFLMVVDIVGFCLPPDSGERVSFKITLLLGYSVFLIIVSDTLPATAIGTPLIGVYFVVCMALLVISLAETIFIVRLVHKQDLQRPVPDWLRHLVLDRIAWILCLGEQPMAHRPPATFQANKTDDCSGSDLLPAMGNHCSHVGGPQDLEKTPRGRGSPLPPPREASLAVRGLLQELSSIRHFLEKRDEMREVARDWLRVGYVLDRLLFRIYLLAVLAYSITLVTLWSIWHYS
In words: Compound was evaluated for the binding affinity at 5- HT3 receptor subtype. The format is protein assay. In a few lines: as §1

Assay [11] concerns the target D(1A) dopamine receptor (Bos taurus) (UniProt Q95136). The following applies: Striatum.
Assay [12] concerns the target T2, Serotonin 3 receptor (5HT3) (Mus musculus). The source holds these as a separate data set.

Bounds are passed on as bounds.

Sequence of D(1A) dopamine receptor (Bos taurus) (Q95136 whole entry): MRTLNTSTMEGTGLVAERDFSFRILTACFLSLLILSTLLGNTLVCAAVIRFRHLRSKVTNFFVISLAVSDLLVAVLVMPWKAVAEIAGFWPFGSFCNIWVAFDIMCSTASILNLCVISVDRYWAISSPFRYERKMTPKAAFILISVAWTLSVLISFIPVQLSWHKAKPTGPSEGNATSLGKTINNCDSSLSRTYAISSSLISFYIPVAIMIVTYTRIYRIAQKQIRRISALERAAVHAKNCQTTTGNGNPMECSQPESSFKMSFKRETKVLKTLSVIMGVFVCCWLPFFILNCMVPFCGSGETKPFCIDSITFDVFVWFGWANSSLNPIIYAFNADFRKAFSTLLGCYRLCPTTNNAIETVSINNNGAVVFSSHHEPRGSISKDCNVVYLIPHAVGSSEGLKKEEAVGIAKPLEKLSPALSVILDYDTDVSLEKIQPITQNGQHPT
Sequence of 5-hydroxytryptamine receptor 2A (Rattus norvegicus) (P14842 whole entry): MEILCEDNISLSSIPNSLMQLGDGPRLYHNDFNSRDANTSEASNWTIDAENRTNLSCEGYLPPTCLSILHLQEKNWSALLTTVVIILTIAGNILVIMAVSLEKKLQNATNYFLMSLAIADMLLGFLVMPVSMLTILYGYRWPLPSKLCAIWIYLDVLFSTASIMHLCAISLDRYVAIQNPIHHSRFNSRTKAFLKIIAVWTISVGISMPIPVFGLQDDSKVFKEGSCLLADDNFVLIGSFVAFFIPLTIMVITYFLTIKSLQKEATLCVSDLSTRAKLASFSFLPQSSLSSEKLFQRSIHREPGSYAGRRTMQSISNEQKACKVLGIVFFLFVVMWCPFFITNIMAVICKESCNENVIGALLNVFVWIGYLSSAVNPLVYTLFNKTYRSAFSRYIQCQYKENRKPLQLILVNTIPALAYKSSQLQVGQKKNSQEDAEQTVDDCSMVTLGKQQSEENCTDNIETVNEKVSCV
Sequence of D(2) dopamine receptor (Bos taurus) (P20288 whole entry): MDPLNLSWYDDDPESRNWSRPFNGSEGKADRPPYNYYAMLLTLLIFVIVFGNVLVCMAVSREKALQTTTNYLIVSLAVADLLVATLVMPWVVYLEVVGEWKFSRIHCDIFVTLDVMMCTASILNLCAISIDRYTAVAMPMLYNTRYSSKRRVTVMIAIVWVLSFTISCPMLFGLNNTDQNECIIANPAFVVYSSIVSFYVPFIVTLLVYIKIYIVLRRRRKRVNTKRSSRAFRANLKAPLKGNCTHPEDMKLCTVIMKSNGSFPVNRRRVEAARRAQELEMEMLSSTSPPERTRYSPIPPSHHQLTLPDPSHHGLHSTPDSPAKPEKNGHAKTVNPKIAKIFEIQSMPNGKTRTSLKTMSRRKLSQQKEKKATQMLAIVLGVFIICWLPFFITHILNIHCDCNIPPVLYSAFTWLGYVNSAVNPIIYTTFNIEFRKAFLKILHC
Sequence of 5-hydroxytryptamine receptor 4 (Cavia porcellus) (O70528 whole entry): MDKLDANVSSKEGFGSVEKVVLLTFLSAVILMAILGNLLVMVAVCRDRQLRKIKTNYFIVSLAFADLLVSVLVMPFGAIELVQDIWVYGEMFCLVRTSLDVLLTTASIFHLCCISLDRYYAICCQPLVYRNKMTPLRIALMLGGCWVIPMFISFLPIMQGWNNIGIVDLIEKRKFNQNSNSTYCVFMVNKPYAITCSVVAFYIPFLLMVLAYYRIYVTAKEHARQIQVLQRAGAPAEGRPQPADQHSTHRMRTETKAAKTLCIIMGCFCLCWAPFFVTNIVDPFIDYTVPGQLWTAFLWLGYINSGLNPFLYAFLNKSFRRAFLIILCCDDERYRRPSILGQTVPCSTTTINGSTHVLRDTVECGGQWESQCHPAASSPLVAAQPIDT
Sequence of D(2) dopamine receptor (P20288 whole entry): as the sequence (P20288 whole entry) above

In turn, `NCCc1c[nH]c2ccc(O)cc12` displayed a pD2 in assay [1] of 8.4. The same compound gave a Potency relative to serotonin in assay [2] of 1.

Consider `N=C(N)N/N=C/c1c[nH]c2ccc(O)cc12`, for which the figures for the pD2 in assay [1] and in assay [4] were 8.8 and less than 5, respectively. Further, the pKD in [3] is less than 5; in [5] it was less than 5.5; in assay [6] it was 7.2; in [7], 6.6; in [8], 5.4. The compound further had a Potency relative to serotonin in [2] of 1.5.

For `CCN(CC)CCNC(=O)c1cc(Cl)c(N)cc1OC` [METOCLOPRAMIDE], the pD2 in assay [1] turned out to be 5.6. Further, the pKD in [3] was 7.1; in [5], less than 5; in [9] it was 6.7; in assay [7], 5.4; in [11] it was less than 5. In [2], this compound returned a Potency relative to serotonin of 1. Further, the Ki on D(2) dopamine receptor amounted to 80 nM; in assay [10], 200 nM.

As for `COc1cc(N)c(Cl)cc1C(=O)N[C@H]1CN2CCC1CC2`, in assay [1], the pD2 came to 6.8. The pKD in assay [3] is less than 5; in [5] it was less than 5; in [7] it was less than 5; in assay [12], 9.5; in [11], less than 5. The compound further had a Potency relative to serotonin in assay [2] of 1.9.

`COc1cc(N)c(Cl)cc1C(=O)N[C@H]1CCN(CCCOc2ccc(F)cc2)C[C@H]1OC` came in with a pD2 in assay [1] of 6. The pKD in assay [3] was determined as 6.5; in [12], 7.2; in assay [11] it was 5.2. In addition, the Potency relative to serotonin in [2] worked out at 0.7.
